# Measurements as given in ChEMBL document CHEMBL1122685, “Identification of an acridine photoaffinity probe for trypanocidal action” (1984).
# System: Trypanosoma brucei
# Test: Trypanocidal activity against Trypanosoma brucei, exposure of parasites to compound prior to injection into mice at 10 e-5 M concentration in presence of light
# Assay type: functional
# Design: unit: days
# Summary of the method: (§1)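 DEAE-purified T. brucei EATRO 110 at 5×10^6/mL in TSG was mixed with drug at the final concentration by gentle rotation for 10 min. Samples were light-activated for 10 min under a 30W fluorescent lamp 4 cm above. 5×10^5 treated parasites in 0.1 mL were injected ip into Swiss mice, five per group. Survival was scored daily for 30 days and reported as mean days ±SD, with untreated controls.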
row,SMILES,Activity
1,C[n+]1c2ccccc2cc2c(N)cccc21.[Cl-],6.4
2,Nc1c2ccccc2nc2cccc([N+](=O)[O-])c12,30
3,Nc1ccc(Nc2c3ccccc3nc3ccccc23)cc1,6.4
4,[N-]=[N+]=Nc1c2ccccc2nc2cccc([N+](=O)[O-])c12,30
5,C[n+]1c2ccccc2cc2c(N=[N+]=[N-])cccc21.[Cl-],4.8
6,[N-]=[N+]=Nc1c2ccccc2nc2ccccc12,30
7,C[n+]1c2cc(N)ccc2cc2ccc(N)cc21.[Cl-] [EUFLAVINE],30
8,CN(C)CCCNc1c2ccccc2nc2cccc([N+](=O)[O-])c12 [NITRACRINE],30

# System: Trypanosoma brucei
# Test: Trypanocidal activity against Trypanosoma brucei, exposure of parasites to compound prior to injection into mice at 10 e-4 M concentration in presence of light
# Assay type: functional
# Design: unit: days
# Summary of the method: as §1
row,SMILES,Activity
1,[N-]=[N+]=Nc1ccc2cc3ccc(N=[N+]=[N-])cc3nc2c1,5.5
2,C[n+]1c2ccccc2cc2c(N)cccc21.[Cl-],30
3,Nc1c2ccccc2nc2cccc([N+](=O)[O-])c12,30
4,Nc1ccc(Nc2c3ccccc3nc3ccccc23)cc1,30
5,[N-]=[N+]=Nc1c2ccccc2nc2cccc([N+](=O)[O-])c12,30
6,C[n+]1c2ccccc2cc2c(N=[N+]=[N-])cccc21.[Cl-],4.8
7,[N-]=[N+]=Nc1c2ccccc2nc2ccccc12,30
8,CN(C)CCCNc1c2ccccc2nc2cccc([N+](=O)[O-])c12 [NITRACRINE],30

# System: Trypanosoma brucei
# Test: Compound is evaluated for trypanocidal activity against Trypanosoma brucei, by exposing the parasites directly to compound prior to injection to mice at 10 e-6 M concentration (pre) in presence of light.
# Assay type: functional
# Summary of the method: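 Compound was irradiated 1 h before contact with T. brucei EATRO 110 (5×10^6/mL in TSG, final drug concentration). After 10 min gentle rotation, the mixture was irradiated again for 10 min under a 30W fluorescent lamp at 4 cm. 5×10^5 parasites in 0.1 mL were given ip to five Swiss mice per group. Read-out was mean days survival ±SD over 30 days, with untreated controls.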
row,SMILES,Mean survival of mice (days)
1,C[n+]1c2ccccc2cc2ccc(N)cc21.[Cl-],15.5
2,[N-]=[N+]=Nc1c2ccccc2nc2cccc([N+](=O)[O-])c12,4
3,[N-]=[N+]=Nc1c2ccccc2nc2ccccc12,4.2
4,C[n+]1c2cc(N)ccc2cc2ccc(N)cc21.[Cl-] [EUFLAVINE],30
5,CN(C)CCCNc1c2ccccc2nc2cccc([N+](=O)[O-])c12 [NITRACRINE],10.4

# System: Trypanosoma brucei
# Test: Trypanocidal activity against Trypanosoma brucei, exposur of parasites to compound prior to injection into mice at 10 e-6 M concentration in presence of light
# Assay type: functional
# Design: unit: days
# Summary of the method: as §1
row,SMILES,Activity
1,C[n+]1c2ccccc2cc2c(N)cccc21.[Cl-],4.2
2,C[n+]1c2ccccc2cc2ccc(N)cc21.[Cl-],30
3,Nc1c2ccccc2nc2cccc([N+](=O)[O-])c12,5.8
4,Nc1ccc(Nc2c3ccccc3nc3ccccc23)cc1,4.4
5,CC[n+]1c(-c2ccccc2)c2cc(N=[N+]=[N-])ccc2c2ccc(N)cc21.[Cl-],30
6,[N-]=[N+]=Nc1c2ccccc2nc2cccc([N+](=O)[O-])c12,6
7,[N-]=[N+]=Nc1c2ccccc2nc2ccccc12,30
8,C[n+]1c2cc(N)ccc2cc2ccc(N)cc21.[Cl-] [EUFLAVINE],30
9,CN(C)CCCNc1c2ccccc2nc2cccc([N+](=O)[O-])c12 [NITRACRINE],22.9

# System: Trypanosoma brucei
# Test: Compound is evaluated for trypanocidal activity against Trypanosoma brucei, by exposing the parasites directly to compound prior to injection to mice at 10 E-6 M concentration in presence of light
# Assay type: functional
# Summary of the method: as §1
row,SMILES,Activity
1,Nc1cccc2nc3ccccc3c(N)c12,4.6

# System: Trypanosoma brucei
# Test: Trypanocidal activity against Trypanosoma brucei, exposure of parasites to compound prior to injection into mice at 10 e-6 M concentration in dark conditions
# Assay type: functional
# Summary of the method: (§2)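 T. brucei EATRO 110 was separated from blood on DEAE-cellulose and washed in Tris-saline-glucose (TSG). Parasites at 5×10^6/mL in TSG were gently rotated 10 min with drug at the final concentration, kept dark under a red safelight until injection. Swiss mice, five per group, received 5×10^5 parasites ip in 0.1 mL. Read-out was mean days survival ±SD over 30 days, against untreated-parasite controls.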
row,SMILES,Activity
1,C[n+]1c2ccccc2cc2c(N)cccc21.[Cl-],4
2,C[n+]1c2ccccc2cc2ccc(N)cc21.[Cl-],6.9
3,Nc1c2ccccc2nc2cccc([N+](=O)[O-])c12,4.4
4,Nc1ccc(Nc2c3ccccc3nc3ccccc23)cc1,5.4
5,CC[n+]1c(-c2ccccc2)c2cc(N=[N+]=[N-])ccc2c2ccc(N)cc21.[Cl-],4.6
6,[N-]=[N+]=Nc1c2ccccc2nc2cccc([N+](=O)[O-])c12,4.2
7,[N-]=[N+]=Nc1c2ccccc2nc2ccccc12,5
8,C[n+]1c2cc(N)ccc2cc2ccc(N)cc21.[Cl-] [EUFLAVINE],6.9
9,CN(C)CCCNc1c2ccccc2nc2cccc([N+](=O)[O-])c12 [NITRACRINE],5.7

# System: Trypanosoma brucei
# Test: Compound is evaluated for trypanocidal activity against Trypanosoma brucei, by exposing the parasites directly to compound prior to injection to mice at 10 E-5 M concentration in presence of light
# Assay type: functional
# Summary of the method: as §1
row,SMILES,Activity
1,Nc1cccc2nc3ccccc3c(N)c12,5.6

# System: Trypanosoma brucei
# Test: Compound is evaluated for trypanocidal activity against Trypanosoma brucei, by exposing the parasites directly to compound prior to injection to mice at 10 E-6 M concentration in dark conditions
# Assay type: functional
# Summary of the method: as §2
row,SMILES,Activity
1,Nc1cccc2nc3ccccc3c(N)c12,5.4

# System: Trypanosoma brucei
# Test: Trypanocidal activity against Trypanosoma brucei, exposure of parasites to compound prior to injection into mice at 10 e-5 M concentration in dark conditions
# Assay type: functional
# Summary of the method: as §2
row,SMILES,Activity
1,C[n+]1c2ccccc2cc2c(N)cccc21.[Cl-],4.6
2,C[n+]1c2ccccc2cc2ccc(N)cc21.[Cl-],14.2
3,Nc1c2ccccc2nc2cccc([N+](=O)[O-])c12,25.4
4,Nc1ccc(Nc2c3ccccc3nc3ccccc23)cc1,5
5,[N-]=[N+]=Nc1c2ccccc2nc2cccc([N+](=O)[O-])c12,10
6,C[n+]1c2ccccc2cc2c(N=[N+]=[N-])cccc21.[Cl-],6.4
7,[N-]=[N+]=Nc1c2ccccc2nc2ccccc12,30
8,C[n+]1c2cc(N)ccc2cc2ccc(N)cc21.[Cl-] [EUFLAVINE],30
9,CN(C)CCCNc1c2ccccc2nc2cccc([N+](=O)[O-])c12 [NITRACRINE],5.7

# System: Trypanosoma brucei
# Test: Compound is evaluated for trypanocidal activity against Trypanosoma brucei, by exposing the parasites directly to compound prior to injection to mice at 10 e-5 M concentration in presence of light
# Assay type: functional
# Summary of the method: as §1
row,SMILES,Activity
1,C[n+]1c2ccccc2cc2ccc(N)cc21.[Cl-],30

# System: Trypanosoma brucei
# Test: Compound is evaluated for trypanocidal activity against Trypanosoma brucei, by exposing the parasites directly to compound prior to injection to mice at 10 e-7 M concentration in presence of light
# Assay type: functional
# Design: unit: days
# Summary of the method: as §1
row,SMILES,Activity
1,C[n+]1c2ccccc2cc2ccc(N)cc21.[Cl-],12.4
2,CC[n+]1c(-c2ccccc2)c2cc(N=[N+]=[N-])ccc2c2ccc(N)cc21.[Cl-],27.4
3,[N-]=[N+]=Nc1c2ccccc2nc2cccc([N+](=O)[O-])c12,5
4,[N-]=[N+]=Nc1c2ccccc2nc2ccccc12,4
5,C[n+]1c2cc(N)ccc2cc2ccc(N)cc21.[Cl-] [EUFLAVINE],17.8
6,CN(C)CCCNc1c2ccccc2nc2cccc([N+](=O)[O-])c12 [NITRACRINE],6.6

# System: Trypanosoma brucei
# Test: Compound is evaluated for trypanocidal activity against Trypanosoma brucei, by exposing the parasites directly to compound prior to injection to mice at 10 e-6 M concentration (pre) in dark conditions
# Assay type: functional
# Summary of the method: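 Drug was preirradiated 1 h with visible light, then added at the final concentration to T. brucei EATRO 110 (5×10^6/mL in TSG) and rotated 10 min. The parasites were then kept dark with a red safelight. Swiss mice, five per group, were injected ip with 0.1 mL holding 5×10^5 parasites. Mean days survival ±SD was scored over 30 days against untreated-parasite controls.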
row,SMILES,Activity
1,C[n+]1c2cc(N)ccc2cc2ccc(N)cc21.[Cl-] [EUFLAVINE],7.8

# System: Trypanosoma brucei
# Test: Compound is evaluated for trypanocidal activity against Trypanosoma brucei, by exposing the parasites directly to compound prior to injection to mice at 10 e-7 M concentration in dark conditions
# Assay type: functional
# Design: unit: days
# Summary of the method: as §2
row,SMILES,Activity
1,C[n+]1c2ccccc2cc2ccc(N)cc21.[Cl-],4.6
2,CC[n+]1c(-c2ccccc2)c2cc(N=[N+]=[N-])ccc2c2ccc(N)cc21.[Cl-],4
3,[N-]=[N+]=Nc1c2ccccc2nc2cccc([N+](=O)[O-])c12,5.4
4,[N-]=[N+]=Nc1c2ccccc2nc2ccccc12,4.6
5,C[n+]1c2cc(N)ccc2cc2ccc(N)cc21.[Cl-] [EUFLAVINE],6.3
6,CN(C)CCCNc1c2ccccc2nc2cccc([N+](=O)[O-])c12 [NITRACRINE],6

# System: Trypanosoma brucei
# Test: Compound is evaluated for trypanocidal activity against Trypanosoma brucei, by exposing the parasites directly to compound prior to injection to mice at 10 E-4 M concentration in presence of light
# Assay type: functional
# Summary of the method: as §1
row,SMILES,Activity
1,Nc1cccc2nc3ccccc3c(N)c12,30

# System: Trypanosoma brucei
# Test: Compound is evaluated for trypanocidal activity against Trypanosoma brucei, by exposing the parasites directly to compound prior to injection to mice at 10 E-4 M concentration in dark conditions
# Assay type: functional
# Summary of the method: as §2
row,SMILES,Activity
1,Nc1cccc2nc3ccccc3c(N)c12,30

# System: Trypanosoma brucei
# Test: Trypanocidal activity against Trypanosoma brucei, exposure of parasites to compound prior to injection into mice at 10 e-4 M concentration in dark conditions
# Assay type: functional
# Summary of the method: as §2
row,SMILES,Mean survival time of infected mice (days)
1,[N-]=[N+]=Nc1ccc2cc3ccc(N=[N+]=[N-])cc3nc2c1,6
2,C[n+]1c2ccccc2cc2c(N)cccc21.[Cl-],30
3,C[n+]1c2ccccc2cc2ccc(N)cc21.[Cl-],30
4,Nc1c2ccccc2nc2cccc([N+](=O)[O-])c12,30
5,Nc1ccc(Nc2c3ccccc3nc3ccccc23)cc1,30
6,[N-]=[N+]=Nc1c2ccccc2nc2cccc([N+](=O)[O-])c12,30
7,C[n+]1c2ccccc2cc2c(N=[N+]=[N-])cccc21.[Cl-],4.4
8,[N-]=[N+]=Nc1c2ccccc2nc2ccccc12,30
9,C[n+]1c2cc(N)ccc2cc2ccc(N)cc21.[Cl-] [EUFLAVINE],30
10,CN(C)CCCNc1c2ccccc2nc2cccc([N+](=O)[O-])c12 [NITRACRINE],30

# System: Trypanosoma brucei
# Test: Compound is evaluated for trypanocidal activity against Trypanosoma brucei, by exposing the parasites directly to compound prior to injection to mice at 10 E-5 M concentration in dark conditions
# Assay type: functional
# Summary of the method: as §2
row,SMILES,Activity
1,Nc1cccc2nc3ccccc3c(N)c12,4.6
